Bioassay records as filed in PubChem.
A selection: hits, their analogues and other compounds. The true share with any hit is near 3.4%.
TAAR1 agonist = human TAAR1 agonism; CHO RD-HGA16 TAAR1, Fluo-8 calcium fluorescence; vehicle wells 0%, saturating PEA agonist 100%; activation, % at 3 µM; hit rate 0.99% among 360,000; Q96RJ0;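 active = activation above the mean activation of all test compounds in the run plus 3 SD, cut at about 38% in these data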
Target sequence (Q96RJ0 whole entry, looked up): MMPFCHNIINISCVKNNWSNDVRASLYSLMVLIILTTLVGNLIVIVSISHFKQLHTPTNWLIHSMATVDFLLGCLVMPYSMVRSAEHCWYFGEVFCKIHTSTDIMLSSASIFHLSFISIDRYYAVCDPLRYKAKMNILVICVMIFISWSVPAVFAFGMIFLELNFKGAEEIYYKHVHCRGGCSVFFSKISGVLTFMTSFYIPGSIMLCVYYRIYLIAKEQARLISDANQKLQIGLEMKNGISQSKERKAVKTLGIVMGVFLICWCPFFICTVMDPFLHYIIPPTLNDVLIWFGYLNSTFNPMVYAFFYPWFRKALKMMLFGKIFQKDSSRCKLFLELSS
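Benchmarks: low control DMSO, high control PEA (EC100); System: CHO RD-HGA16 cells carrying human TAAR1 plus Gα16; Detection: Fluo-8 fluorescence, 5 s baseline then 140 s kinetic read; Schedule: 17-24 h plating, Fluo-8 75 min 37 °C, 30 min RT; Read-out basis: % activation from peak over basal fluorescence ratio, DMSO-to-PEA scaled.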
M1 PAM = positive allosteric modulators of human M1 muscarinic receptor. P11229. CHO-K1 hM1, Fluo-8 calcium fluorescence, ACh EC20; 0% = ACh EC20, 100% = maximal ACh. activation, % at 3 µM. hit rate 0.088% among 360,000; in the data active = activation above about 19%, passing the limit was not always enough
TAAR1 antag = antagonists of human TAAR1 | AID 624466 | hit rate 1.5% among 360,000 | CHO RD-HGA16 TAAR1, Fluo-8 calcium fluorescence, antagonist | inhibition, % at 3 µM | Q96RJ0;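 active = inhibition above a per-plate cutoff, the mean inhibition of test compounds on that plate plus 3 SD, cut at about 49% in these data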;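 also: 0% = DMSO plus EC80 beta-PEA response and 100% = DMSO alone without agonist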
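Test system – hTAAR1-expressing CHO RD-HGA16 cells, Gα16-coupled · Reagent – β-PEA at EC80 concentration, post-compound challenge · Compound dosing – 3 µM, single point · Timing – 140 s kinetic read after compound, 140 s after agonist · Detection – Fluo-8 intracellular calcium dye fluorescence, real-time kinetic reads · Control set – DMSO and EC80 PEA controls · Repeats – n of 1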
M1 antag = blocks human M1 muscarinic receptor; CHO-K1 hM1, Fluo-8 calcium fluorescence, ACh EC80 antagonist; P11229; hit rate 1.3% among 360,000; inhibition, % at 3 µM;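 active = percent inhibition above its own plate's cutoff, namely the mean of that plate's compound wells plus 3 SD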;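 also: peak over basal fluorescence ratio during 140 s after agonist addition; 0% = ACh EC80 plus DMSO and 100% = DMSO alone without agonist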
M1 ag = agonists of human M1 muscarinic receptor; AID 588814; activation, % at 3 µM; CHO-K1 hM1, Fluo-8 calcium fluorescence, agonist mode; 0% DMSO, 100% acetylcholine EC100; hit rate 0.33% among 360,000; P11229;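 active = activation above the run's mean compound activation plus 3 SD, cut at about 16% in these data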;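 also: peak over basal fluorescence ratio within a 140 s kinetic read after compound addition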
* = called active by the depositor; · = no result shown; + = active, no number.

SMILES	TAAR1 agonist	M1 PAM	TAAR1 antag	M1 antag	M1 ag
COc1ccc2c(c1)OC[C@H]1[C@H]2N2C(=O)c3cc(OC)ccc3NC(=O)[C@@]2(C)[C@H]1c1ccccc1	2	-21	7	27*	-7
O=C(NC1CCCC1)C(C1CC1)n1c(-c2ccncc2)nc2ccccc21 (stereo unspecified)	2	·	-15	·	·
CN1CCN(C(=O)c2ccccc2NC(=O)c2cccs2)CC1	4	-15	10	+	-2
CN(C)CC(CCC(CN(C)C)C(O)(c1ccccc1)c1ccccc1)C(O)(c1ccccc1)c1ccccc1 (stereo unspecified)	2	·	7	·	·
C=CCC12C[C@@]3(O[C@H](c4ccc(C(F)(F)F)cc4)N=C3C[C@H](c3ccc(OC)cc3)[C@H]1C)N(Cc1ccc3c(c1)OCO3)C2=O	7	·	-58	·	·
CCOC(=O)c1sc(NC(=O)Cc2ccc(F)cc2)nc1C	1	7	-10	-5	-4
Cc1cc(C(=O)CSc2nc(N)cc(=O)[nH]2)c(C)n1CC1CCCO1 (stereo unspecified)	9	7	-29	-10	-6
C[C@H]1CNC(=O)c2c(C(=O)N3CCN(c4ccccc4)CC3)ncn21	0	·	13	·	·
COc1ccc(C(C)(C)C)cc1N1C(=O)[C@@H]2CSCCS(=O)(=O)N2C1=O	-1	·	-1	·	·
C#CCOCCOCCOCCNc1nc(N2CCN(C(=O)CCCCCCCCCCNC(=O)[C@@H](CCC(=O)O)n3cc(CCCCCN)nn3)CC2)nc(N2CCN(C(=O)CCCCCCCCCCNC(=O)[C@H](CCCCN)n3cc(C[C@@H](C)CC)nn3)CC2)n1	·	-16	·	10	20*
C#Cc1ccc(NC(=O)C2(C)CCN2C(=O)CC(c2ccccc2)c2ccccc2)cc1 (stereo unspecified)	0	-5	-22	-3	-7
CCOC(=O)CSc1nnc(CNc2ccc(Cl)cc2)n1-c1ccccc1	16	14	52*	-5	6
Cc1cccc(NS(=O)(=O)c2cccc(C(=O)N3CCN(C/C=C/c4ccccc4)CC3)c2)c1	8	-22	38	32*	-6
C[N+]1(CC#CC(O)(c2ccccc2)c2ccccc2)CCCC1	3	-26	-5	100*	-11
CCOc1ccc(C(CN2CCOCC2)C(C)=O)cc1OC (stereo unspecified)	8	-1	-18	4	-2
Cc1ccc2c(c1)[C@H]1[C@H](CO2)[C@H](c2ccccc2)[C@]2(C)C(=O)Nc3cc(F)c(F)cc3C(=O)N12	4	-31	-11	41*	-9
COCCN=c1scc(-c2cc(OC)ccc2OC)n1/N=C/c1c[nH]c2ccccc12	5	8	24	6	16*
CN1C[C@@H]2C(c3ccc(Cl)nc3)C3(c4cccnc4)CC2(C3)[C@H]1c1ccccc1 (stereo partly specified)	2	-37	8	54*	-14
CC1(C)Cc2cccc(OCC(=O)N3CCN(c4ccccc4F)CC3)c2O1	1	-3	22	0	-3
CCOC(=O)C1=C(C)Nc2ccccc2N=C1N	1	9	-6	-11	-5
COc1cc2c(cc1OC)/C(=C/C(=O)OCc1ccccc1)OC2	13	·	-3	·	·
O=C1CC(=C(c2ccccc2)c2ccccc2)C(=O)N1CCCCN1CCN(c2cccc(Cl)c2)CC1	0	-8	-27	39*	7
CN(CC(=O)Nc1cccc(F)c1)C(=O)CCCn1c(=O)oc2ccccc21	1	6	15	-5	-2
O=C(C[C@H]1C/C=C/CC[C@H](Cc2ccc(F)cc2)C(=O)O[C@H](c2ccccc2)CNC1=O)NCCO	9	-1	-10	2	-7
N#Cc1ccc(NCC(=O)Nc2ccc(S(=O)(=O)N3CCCCC3)cc2)cc1	39*	-2	21	5	-2
SMILES	TAAR1 agonist	M1 PAM	TAAR1 antag	M1 antag	M1 ag
O=[N+]([O-])c1ccccc1CCc1ccccc1[N+](=O)[O-]	34	8	50*	7	-2
O=C1/C(=C\c2ccc(Cl)c(Cl)c2)CN(C(=O)CCN2CCOCC2)C/C1=C/c1ccc(Cl)c(Cl)c1	12	-2	57*	5	-3
O=S(=O)(c1ccc(F)c(F)c1F)N1CCN(c2ncnc3sccc23)CC1	6	-16	23	26	3
Nc1[nH]c(C(=O)c2ccccc2)c(-c2ccc(Cl)c(F)c2)c1C(=O)c1c[nH]c2ccccc12	0	·	-2	·	·
O=C(Nc1ncc(Cc2ccc(SC(F)F)cc2)s1)c1ccc(OC(F)F)cc1	46*	-6	-1	16	0
CC(c1ccon1)N(C)C(=O)CCc1nnc(C2(c3ccc(Cl)cc3)CCC2)o1 (stereo unspecified)	6	8	12	-12	-3
COC(=O)[C@H](Cc1c[nH]c2ccccc12)NC(=O)CCCc1c[nH]c2ccccc12	18	2	45	0	2
COC(=O)[C@]12C[C@H](CC(=O)NCCc3ccccc3OC)C(=O)N(CCC3=CCCCC3)C1=C[C@H](C(C)(C)C)O[C@@H]2C	27	·	-4	·	·
Cn1ncc2c(Nc3ccc([N+](=O)[O-])cc3)nc(Cl)nc21	41*	14	-2	-23	-1
CN(c1ccccc1)S(=O)(=O)c1cccc(C(=O)OCC(=O)NCc2ccco2)c1	4	2	2	5	-7
COc1ccc(-c2csc(NC(=O)c3cccc(N4C(=O)CCC4=O)c3)n2)cc1C	12	-10	49*	15	-2
COc1ccc(C2=NOC(Cn3c(Cc4ccc(Cl)cc4)nc4c3c(=O)n(C)c(=O)n4C)C2)cc1 (stereo unspecified)	6	-9	40	31*	0
C=CC[C@@H](CC(=O)N(CCO)Cc1ccccc1)C(=O)N[C@H](COC(=O)[C@@H](CC=C)CC(=O)OC(C)(C)C)Cc1c[nH]c2ccccc12	12	-8	60*	12	-7
CCOc1ccccc1C1NC(=O)c2ccccc2N1 (stereo unspecified)	1	0	-23	-3	-2
CCOC(=O)N1CCC(NC(=O)c2ccccc2C(=O)O)CC1	1	-5	-26	11	-3
COC(=O)C1(F)C(=O)NC(=O)NC1OC (stereo unspecified)	1	·	-17	·	·
O=C(COc1ncnc2cc([N+](=O)[O-])ccc12)NCCc1ccc(Cl)cc1	1	9	-6	-1	-9
CCC(=O)c1ccc(OCC(O)CNCc2ccc(F)cc2)cc1 (stereo unspecified)	8	16	-17	-10	-1
CN1CCS/C1=C/C=C1\SC(=S)N(CC(=O)O)C1=O	33	-5	40	7	16*
CC1=CC(C)(C)N=C(Nc2ccc(C)cc2)S1	18	-36	1	58*	-10
COC(=O)c1ccc2nc(-c3ccco3)c(Cc3ccc(OC)cc3C)n2c1	0	-1	-17	-21	-3
CCN(C(=O)c1ccc(C(C)(C)C)cc1)c1nnc(Cn2nnc3ccccc32)s1	9	-19	42	37*	0
O=C(CCN1CCN(C(c2ccccc2)c2ccccc2)CC1)N/N=C/c1ccc(O)cc1	2	-27	12	37*	-11
